Laboratory results reported in ChEMBL document CHEMBL4680257, “Discovery of novel NF-кB inhibitor based on scaffold hopping: 1,4,5,6,7,8-hexahydropyrido[4,3-d]pyrimidine” (Eur J Med Chem, 2020).

Tests used:
[1] = test system: SMMC-7721; assay: Cytotoxicity against human SMMC-7721 cells assessed as reduction in cell viability incubated for 24 hrs by MTT assay; assay type: functional, cell-based; details: SMMC-7721, 24 h
Outline: (§1)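 Cells kept at 37 °C in 5% CO₂. HepG2 grown in DMEM with 10% serum; HHL-5, LO2 and SMMC-7721 in 1640 medium with 10% serum. Seeded, grown 24 h, then exposed 24 h to 10, 5, 2.5, 1.25, 0.625 and 0.3125 µg/mL. MTT (5 mg/mL) added for 4 h at 37 °C; formazan dissolved in DMSO, OD read at 570 nm. IC50 averaged from three replicates.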

[2] = test system: RAW264.7; assay: Antiinflammatory activity against mouse RAW264.7 cells assessed as LPS-induced IL-6 at 5 uM pretreated for 2 hrs followed by LPS stimulation and measured after 22 hrs by ELISA relative to control (reference value: 0 %); assay type: functional; details: time 24 hrs
[3] = test system: RAW264.7; assay: Cytotoxicity against mouse RAW264.7 cells assessed as reduction in cell viability at 5 uM incubated for 24 hrs by MTT assay; assay type: cell-based; details: raw264.7, 24 h
[4] = Cytotoxicity against human HHL-5 cells assessed as reduction in cell viability incubated for 24 hrs by MTT assay; assay type: cell-based; details: HHL-5, 24 h; outline: as §1
[5] = test system: L02; assay: Cytotoxicity against human L02 cells assessed as reduction in cell viability incubated for 24 hrs by MTT assay; assay type: cell-based; details: L02, 24 h; outline: as §1
[6] = test system: HepG2; assay: Cytotoxicity against human HepG2 cells assessed as reduction in cell viability incubated for 24 hrs by MTT assay; assay type: functional, cell-based; details: HepG2, 24 h; outline: as §1
[7] = test system: RAW264.7; assay: Antiinflammatory activity against mouse RAW264.7 cells assessed as LPS-induced TNF-alpha at 5 uM pretreated for 2 hrs followed by LPS stimulation and measured after 22 hrs by ELISA (reference value: 0 %); assay type: functional; details: time 24 hrs

SMILES | IC50 [1] [µM] | inhibition at 5 µM [2] [%] | Activity [3] | IC50 [4] [µM] | IC50 [5] [µM] | IC50 [6] [µM] | inhibition at 5 µM [7] [%]
Cl.NC1=NC(c2ccc(F)cc2)C2=C(N1)/C(=C/c1ccc(F)cc1)CN(S(=O)(=O)c1ccc([N+](=O)[O-])cc1)C2 (stereo unspecified) | 19.1 | 66.8 | Non-Toxic | 10.3 | 12.5 | 9.4 | 65.9
CC(=O)Nc1ccc(S(=O)(=O)N2CC3=C(NC(N)=NC3c3cccc(F)c3)/C(=C/c3cccc(F)c3)C2)cc1.Cl (stereo unspecified) | 6.5 | 57.5 | Non-Toxic | 10.7 | 15 | 22.9 | 69.9
Cl.N#Cc1ccc(S(=O)(=O)N2CC3=C(NC(N)=NC3c3ccccc3F)/C(=C/c3ccccc3F)C2)cc1 (stereo unspecified) | 19 | 71.2 | Non-Toxic | 29 | 12 | 11.7 | 62.9
Cl.NC1=NC(c2ccccc2F)C2=C(N1)/C(=C/c1ccccc1F)CN(S(=O)(=O)c1ccc(F)cc1)C2 (stereo unspecified) | 10 | 79.5 | Non-Toxic | 12 | 16.5 | 12.1 | 78.6
Cl.NC1=NC(c2cccc(F)c2)C2=C(N1)/C(=C/c1cccc(F)c1)CN(S(=O)(=O)c1ccc(Br)cc1)C2 (stereo unspecified) | 6.3 | 71 | Non-Toxic | 13 | 10.1 | 10.6 | 69.3
Cl.NC1=NC(c2ccccc2F)C2=C(N1)/C(=C/c1ccccc1F)CN(S(=O)(=O)c1ccc(C(F)(F)F)cc1)C2 (stereo unspecified) | 3.5 | 82.3 | Non-Toxic | 20.8 | 22 | 3.9 | 84.4
Cl.NC1=NC(c2ccccc2F)C2=C(N1)/C(=C/c1ccccc1F)CN(S(=O)(=O)c1ccccc1)C2 (stereo unspecified) | 8.5 | 40.5 | Non-Toxic | 9.9 | 11.2 | 9.9 | 46.9
Cl.NC1=NC(c2cccc(F)c2)C2=C(N1)/C(=C/c1cccc(F)c1)CN(S(=O)(=O)c1ccc([N+](=O)[O-])cc1)C2 (stereo unspecified) | 12.3 | 78.5 | Non-Toxic | 30.5 | 42.4 | 30.6 | 58.8
Cl.NC1=NC(c2ccccc2F)C2=C(N1)/C(=C/c1ccccc1F)CN(S(=O)(=O)c1ccc(Br)cc1)C2 (stereo unspecified) | 9.7 | 79.6 | Non-Toxic | 12.5 | 19.5 | 10.4 | 74.4
CC(=O)Nc1ccc(S(=O)(=O)N2CC3=C(NC(N)=NC3c3ccc(F)cc3)/C(=C/c3ccc(F)cc3)C2)cc1.Cl (stereo unspecified) | 6.2 | 54.2 | Non-Toxic | 32.2 | 20.3 | 7.4 | 40.1
Cl.NC1=NC(c2ccccc2F)C2=C(N1)/C(=C/c1ccccc1F)CN(S(=O)(=O)c1ccc([N+](=O)[O-])cc1)C2 (stereo unspecified) | 5.7 | 79.6 | Non-Toxic | 10.7 | 12.4 | 11.9 | 72.7
CC(=O)Nc1ccc(S(=O)(=O)N2CC3=C(NC(N)=NC3c3ccccc3F)/C(=C/c3ccccc3F)C2)cc1.Cl (stereo unspecified) | 8.6 | 61.6 | Non-Toxic | 22.1 | 11.2 | 11.8 | 67.6
Cl.NC1=NC(c2ccc(F)cc2)C2=C(N1)/C(=C/c1ccc(F)cc1)CN(S(=O)(=O)c1ccc(Cl)cc1)C2 (stereo unspecified) | 12 | 54.8 | Non-Toxic | 27.1 | 16.7 | 7.6 | 48.4
Cl.NC1=NC(c2cccc(F)c2)C2=C(N1)/C(=C/c1cccc(F)c1)CN(S(=O)(=O)c1ccc(Cl)cc1)C2 (stereo unspecified) | 5.5 | 75.9 | Non-Toxic | 12 | 15.1 | 15 | 57.7
Cl.NC1=NC(c2ccc(F)cc2)C2=C(N1)/C(=C/c1ccc(F)cc1)CN(S(=O)(=O)c1ccc(F)cc1)C2 (stereo unspecified) | 17.1 | 71.4 | Non-Toxic | 11.1 | 13.3 | 4.1 | 72.3
Cl.NC1=NC(c2ccc(F)cc2)C2=C(N1)/C(=C/c1ccc(F)cc1)CN(S(=O)(=O)c1ccc(C(F)(F)F)cc1)C2 (stereo unspecified) | 3.8 | 81.7 | Non-Toxic | 24.4 | 15.4 | 3.3 | 87.5
Cl.N#Cc1ccc(S(=O)(=O)N2CC3=C(NC(N)=NC3c3cccc(F)c3)/C(=C/c3cccc(F)c3)C2)cc1 (stereo unspecified) | 4.2 | 73 | Non-Toxic | 18.9 | 17.2 | 3.5 | 74.5
Cc1ccc(S(=O)(=O)N2CC3=C(NC(N)=NC3c3ccc(F)cc3)/C(=C/c3ccc(F)cc3)C2)cc1.Cl (stereo unspecified) | 4.3 | 60.1 | Non-Toxic | 32.7 | 17.7 | 4.5 | 61.8
Cl.N#Cc1ccc(S(=O)(=O)N2CC3=C(NC(N)=NC3c3ccc(F)cc3)/C(=C/c3ccc(F)cc3)C2)cc1 (stereo unspecified) | 42.7 | 51.1 | Non-Toxic | 26.7 | 18.6 | 11.7 | 45.9
Cc1ccc(S(=O)(=O)N2CC3=C(NC(N)=NC3c3cccc(F)c3)/C(=C/c3cccc(F)c3)C2)cc1.Cl (stereo unspecified) | 11.7 | 46.7 | Non-Toxic | 23.2 | 11.2 | 11.7 | 40.5
Cl.NC1=NC(c2ccc(F)cc2)C2=C(N1)/C(=C/c1ccc(F)cc1)CN(S(=O)(=O)c1ccccc1)C2 (stereo unspecified) | 8 | 39.8 | Non-Toxic | 11.5 | 9.9 | 9.5 | 33.5
Cc1ccc(S(=O)(=O)N2CC3=C(NC(N)=NC3c3ccccc3F)/C(=C/c3ccccc3F)C2)cc1.Cl (stereo unspecified) | 7.3 | 56.8 | Non-Toxic | 9.6 | 11.5 | 13.1 | 44
Cl.NC1=NC(c2ccc(F)cc2)C2=C(N1)/C(=C/c1ccc(F)cc1)CN(S(=O)(=O)c1ccc(Br)cc1)C2 (stereo unspecified) | 12.2 | 64.3 | Non-Toxic | 18.3 | 18.3 | 5.6 | 58.1
